# Test results: the M2OR odorant receptor database
# Key:
# Settings in all cases: stereoisomer not certain
# O1440 [1] = tested on: T1, O1440
# T1 sequence (whole entry): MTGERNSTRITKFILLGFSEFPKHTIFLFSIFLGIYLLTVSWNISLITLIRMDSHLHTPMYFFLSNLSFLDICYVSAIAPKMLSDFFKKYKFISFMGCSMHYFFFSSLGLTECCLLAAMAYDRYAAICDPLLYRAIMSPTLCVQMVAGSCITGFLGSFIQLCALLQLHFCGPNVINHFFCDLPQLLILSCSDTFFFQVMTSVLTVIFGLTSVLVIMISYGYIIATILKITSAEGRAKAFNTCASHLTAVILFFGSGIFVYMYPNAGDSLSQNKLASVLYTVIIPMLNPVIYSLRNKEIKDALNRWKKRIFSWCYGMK
# In short: (§1)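 Assay methods differ from source to source, frequently being transient luciferase assays in mammalian cell lines. For each receptor–molecule pair, the label responsive (active) applies when the original authors judged the measured signal statistically different from baseline, and non-responsive (inactive) applies otherwise.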
# O1440 [2] = tested on: T2, O1440; remark: listed apart in the source
# T2 sequence (whole entry): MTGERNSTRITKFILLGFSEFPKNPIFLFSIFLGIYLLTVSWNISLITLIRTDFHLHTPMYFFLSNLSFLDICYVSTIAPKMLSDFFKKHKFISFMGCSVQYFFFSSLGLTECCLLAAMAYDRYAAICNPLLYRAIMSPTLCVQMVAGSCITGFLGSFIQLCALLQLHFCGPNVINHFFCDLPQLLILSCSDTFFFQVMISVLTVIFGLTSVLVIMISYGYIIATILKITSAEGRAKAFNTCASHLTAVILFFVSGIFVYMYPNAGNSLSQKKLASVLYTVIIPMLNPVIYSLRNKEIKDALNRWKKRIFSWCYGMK
# In short: as §1
# O14A2 I133V = tested on: O14A2 I133V
# In short: as §1
# O14CZ = tested on: O14CZ
# In short: as §1
# O14I1 V36A D50N Y216C = tested on: O14I1 V36A D50N Y216C
# In short: as §1
# O14J1 N3Y = tested on: O14J1 N3Y
# In short: as §1
# O14K1 D119Y = tested on: O14K1 D119Y
# In short: as §1
# O2A25 = tested on: O2A25
# In short: as §1
# O2AE1 = tested on: O2AE1
# In short: as §1
# O2AJ1 = tested on: O2AJ1
# In short: as §1
# Chain of O14CZ (as listed by the source): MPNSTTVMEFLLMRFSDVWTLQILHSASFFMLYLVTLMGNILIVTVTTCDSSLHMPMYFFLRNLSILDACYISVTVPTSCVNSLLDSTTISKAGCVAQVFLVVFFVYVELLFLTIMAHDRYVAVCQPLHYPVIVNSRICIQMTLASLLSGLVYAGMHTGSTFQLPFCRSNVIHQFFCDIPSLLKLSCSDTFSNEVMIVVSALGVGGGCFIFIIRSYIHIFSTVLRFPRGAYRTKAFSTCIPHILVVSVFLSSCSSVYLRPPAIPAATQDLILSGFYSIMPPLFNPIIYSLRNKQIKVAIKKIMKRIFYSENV
# Chain of O14A2 I133V (as listed by the source, stated change not applied): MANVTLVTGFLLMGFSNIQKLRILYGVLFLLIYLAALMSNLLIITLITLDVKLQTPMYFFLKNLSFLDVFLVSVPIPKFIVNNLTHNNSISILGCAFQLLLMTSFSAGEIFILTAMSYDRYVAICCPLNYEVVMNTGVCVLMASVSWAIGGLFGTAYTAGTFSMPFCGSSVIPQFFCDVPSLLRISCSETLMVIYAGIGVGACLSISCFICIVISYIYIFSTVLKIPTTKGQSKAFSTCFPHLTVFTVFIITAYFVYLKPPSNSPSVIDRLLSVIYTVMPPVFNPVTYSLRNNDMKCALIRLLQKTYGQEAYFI
# Chain of O2AJ1 (as listed by the source): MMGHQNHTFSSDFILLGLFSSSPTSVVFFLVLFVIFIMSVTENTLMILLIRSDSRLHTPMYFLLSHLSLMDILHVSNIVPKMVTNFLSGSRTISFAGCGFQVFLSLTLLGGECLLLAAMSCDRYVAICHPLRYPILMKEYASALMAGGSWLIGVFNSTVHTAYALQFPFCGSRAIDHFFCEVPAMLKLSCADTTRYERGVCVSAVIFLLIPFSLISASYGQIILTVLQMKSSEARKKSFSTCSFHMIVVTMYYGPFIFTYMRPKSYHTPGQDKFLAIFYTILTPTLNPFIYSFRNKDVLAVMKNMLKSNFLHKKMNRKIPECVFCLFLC
# Chain of O14J1 N3Y (as listed by the source): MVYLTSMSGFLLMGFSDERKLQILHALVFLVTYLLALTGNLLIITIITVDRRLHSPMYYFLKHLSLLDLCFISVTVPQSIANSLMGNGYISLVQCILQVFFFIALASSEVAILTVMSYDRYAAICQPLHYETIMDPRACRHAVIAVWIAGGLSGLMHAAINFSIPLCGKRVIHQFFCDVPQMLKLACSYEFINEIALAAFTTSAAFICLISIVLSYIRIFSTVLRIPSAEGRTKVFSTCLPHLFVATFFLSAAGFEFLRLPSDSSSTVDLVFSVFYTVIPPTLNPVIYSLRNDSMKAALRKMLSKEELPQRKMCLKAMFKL
# Chain of O2AE1 (as listed by the source): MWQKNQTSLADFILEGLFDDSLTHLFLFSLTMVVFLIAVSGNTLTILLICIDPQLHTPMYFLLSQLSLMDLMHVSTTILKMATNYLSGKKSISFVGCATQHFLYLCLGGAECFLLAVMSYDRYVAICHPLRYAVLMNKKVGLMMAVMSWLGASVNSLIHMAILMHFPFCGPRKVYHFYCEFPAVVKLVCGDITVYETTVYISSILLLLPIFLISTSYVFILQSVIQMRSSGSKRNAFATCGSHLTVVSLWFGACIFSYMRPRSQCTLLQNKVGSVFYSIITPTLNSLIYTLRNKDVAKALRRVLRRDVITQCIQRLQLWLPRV
# Chain of O2A25 (as listed by the source): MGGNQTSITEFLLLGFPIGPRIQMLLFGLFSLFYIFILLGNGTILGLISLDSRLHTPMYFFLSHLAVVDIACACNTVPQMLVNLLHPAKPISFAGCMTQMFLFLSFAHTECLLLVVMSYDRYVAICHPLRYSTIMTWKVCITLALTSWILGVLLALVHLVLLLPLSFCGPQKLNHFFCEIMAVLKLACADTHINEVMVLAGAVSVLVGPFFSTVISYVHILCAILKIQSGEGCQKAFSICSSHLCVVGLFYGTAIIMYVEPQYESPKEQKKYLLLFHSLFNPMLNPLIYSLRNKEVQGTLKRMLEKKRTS
# Chain of O14K1 D119Y (as listed by the source, stated change not applied): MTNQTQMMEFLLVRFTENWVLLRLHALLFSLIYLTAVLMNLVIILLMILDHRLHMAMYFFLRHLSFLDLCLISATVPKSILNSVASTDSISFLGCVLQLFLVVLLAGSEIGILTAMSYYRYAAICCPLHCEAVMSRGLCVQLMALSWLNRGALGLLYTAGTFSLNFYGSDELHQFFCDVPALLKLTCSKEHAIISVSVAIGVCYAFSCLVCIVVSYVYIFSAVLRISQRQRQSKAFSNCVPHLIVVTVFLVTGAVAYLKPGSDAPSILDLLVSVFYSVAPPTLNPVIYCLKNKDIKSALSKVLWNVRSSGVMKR
structure (smiles),measurement,setting,value
CC(=O)c1cc2c(cc1C)C(C)(C)C(C)CC2(C)C (centres undefined),odorant receptor agonist call,O1440 [1],active
same,odorant receptor agonist call,O1440 [2],active
C=CCOC(=O)Cc1ccccc1,odorant receptor agonist call,O14A2 I133V,inactive
same,odorant receptor agonist call,O14CZ,inactive
same,odorant receptor agonist call,O14I1 V36A D50N Y216C,inactive
same,odorant receptor agonist call,O14J1 N3Y,inactive
same,odorant receptor agonist call,O14K1 D119Y,inactive
same,odorant receptor agonist call,O2A25,inactive
same,odorant receptor agonist call,O2AE1,inactive
same,odorant receptor agonist call,O2AJ1,inactive
CC(=O)c1cc(C(C)(C)C)cc2c1CCC2(C)C,odorant receptor agonist call,O1440 [1],inactive
same,odorant receptor agonist call,O1440 [2],inactive
Cc1c([N+](=O)[O-])c(C)c([N+](=O)[O-])c(C(C)(C)C)c1[N+](=O)[O-],odorant receptor agonist call,O1440 [1],inactive
same,odorant receptor agonist call,O1440 [2],active
